In brackets after ≈: the same amount, converted by molar mass.
Tests used:
Format in all cases: functional
Bacillus subtilis = experiment: Antibacterial activity against Bacillus subtilis
Haemophilus influenzae = experiment: Antibacterial activity against Haemophilus influenzae
Cutibacterium acnes = experiment: Antibacterial activity against Propionibacterium acnes
Staphylococcus aureus = experiment: Antibacterial activity against Staphylococcus aureus
[1] = system: Staphylococcus epidermidis; experiment: Antibacterial activity against Staphylococcus epidermidis
PBMC [2] = experiment: Inhibition of LPS-induced TNFalpha release in human PBMC at 10 uM relative to Dexamethasone
Procedure, shortened: (§1)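 Test compound at a single concentration of 10. Stimulation: LPS for 24 h (TNF-α, IL-1β), PHA for 24 h (IFN-γ), concanavalin A for 48 h (IL-4). Cytokines released were measured by ELISA. Inhibition is given as percent of untreated control.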

PBMC [3] = experiment: Inhibition of LPS-induced IL1-beta release in human PBMC at 10 uM […]; procedure, shortened: as §1
PBMC [4] = experiment: Inhibition of PHA-induced IFN-gamma release in human PBMC at 10 uM relative to Dexamethasone; procedure, shortened: as §1
PBMC [5] = experiment: Inhibition of concanavalin A-induced IL4 release in human PBMC at 10 uM relative to Dexamethasone; procedure, shortened: as §1

O=C(OB(c1ccc(F)c(Cl)c1)c1ccc(F)c(Cl)c1)c1ncccc1O
MIC (Bacillus subtilis): 8 µg/mL (≈ 19.6 µM)
MIC (Haemophilus influenzae): 4 µg/mL (≈ 9.8 µM)
MIC (Cutibacterium acnes): 3 µg/mL (≈ 7.35 µM)
MIC (Staphylococcus aureus): 1 µg/mL (≈ 2.45 µM)
MIC [1]: 8 µg/mL (≈ 19.6 µM)

Cc1ccc(B(OC(=O)c2ncccc2C(=O)O)c2ccc(C)c(Cl)c2)cc1Cl
MIC (Bacillus subtilis): 8 µg/mL (≈ 18.7 µM)
MIC (Haemophilus influenzae): 8 µg/mL (≈ 18.7 µM)
MIC (Cutibacterium acnes): 3 µg/mL (≈ 7.01 µM)
MIC (Staphylococcus aureus): 0.125 µg/mL (≈ 0.292 µM)
MIC [1]: 4 µg/mL (≈ 9.34 µM)

Cc1ccc(B(OC(=O)c2ncccc2C(=O)c2ccccc2)c2ccc(C)c(Cl)c2)cc1Cl
MIC (Bacillus subtilis): 64 µg/mL (≈ 131 µM)
MIC (Haemophilus influenzae): > 64 µg/mL
MIC (Cutibacterium acnes): 30 µg/mL (≈ 61.5 µM)
MIC (Staphylococcus aureus): 0.5 µg/mL (≈ 1.02 µM)
MIC [1]: 32 µg/mL (≈ 65.5 µM)

O=C(OB(c1cccc(Cl)c1)c1cccc(Cl)c1)c1ncccc1O
MIC (Bacillus subtilis): 16 µg/mL (≈ 43 µM)
MIC (Haemophilus influenzae): 16 µg/mL (≈ 43 µM)
MIC (Cutibacterium acnes): 10 µg/mL (≈ 26.9 µM)
MIC (Staphylococcus aureus): ≤ 0.125 µg/mL
MIC [1]: 8 µg/mL (≈ 21.5 µM)

CSc1cccc(B(OC(=O)c2ncccc2O)c2cccc(Cl)c2)c1
MIC (Bacillus subtilis): 4 µg/mL (≈ 10.4 µM)
MIC (Haemophilus influenzae): > 64 µg/mL
MIC (Cutibacterium acnes): 3 µg/mL (≈ 7.82 µM)
MIC (Staphylococcus aureus): 8 µg/mL (≈ 20.9 µM)
MIC [1]: 8 µg/mL (≈ 20.9 µM)

Cc1ccc(B(OC(=O)c2ncccc2O)c2ccc(C)c(Cl)c2)cc1Cl
MIC (Bacillus subtilis): 1 µg/mL (≈ 2.5 µM)
MIC (Haemophilus influenzae): > 64 µg/mL
inhibition at 10 µM (PBMC [2]): 100%
MIC (Cutibacterium acnes): 0.3 µg/mL (≈ 0.75 µM)
MIC (Staphylococcus aureus): 1 µg/mL (≈ 2.5 µM)
MIC [1]: 0.5 µg/mL (≈ 1.25 µM)
inhibition at 10 µM (PBMC [3]): 99%
inhibition at 10 µM (PBMC [4]): -20%
inhibition at 10 µM (PBMC [5]): -21%

CN(C)c1ccc(B(OC(=O)c2ncccc2O)c2ccc(N(C)C)c(Cl)c2)cc1Cl
MIC (Bacillus subtilis): 64 µg/mL (≈ 140 µM)
MIC (Haemophilus influenzae): > 64 µg/mL
MIC (Staphylococcus aureus): 32 µg/mL (≈ 69.8 µM)
MIC [1]: 32 µg/mL (≈ 69.8 µM)

O=C(OB(c1cccc(F)c1)c1cccc(F)c1)c1ncccc1O
MIC (Bacillus subtilis): > 64 µg/mL
MIC (Haemophilus influenzae): > 64 µg/mL
MIC (Cutibacterium acnes): > 100 µg/mL
MIC (Staphylococcus aureus): > 64 µg/mL
MIC [1]: > 64 µg/mL

Cc1ccc(B(OC(=O)c2ccccn2)c2ccc(C)c(Cl)c2)cc1Cl
MIC (Staphylococcus aureus): 0.5 µg/mL (≈ 1.3 µM)
MIC [1]: > 64 µg/mL

Cc1ccc(B(OC(=O)c2cc(C(=O)O)ccn2)c2ccc(C)c(Cl)c2)cc1Cl
MIC (Cutibacterium acnes): 3 µg/mL (≈ 7.01 µM)
MIC (Staphylococcus aureus): 2 µg/mL (≈ 4.67 µM)
MIC [1]: 4 µg/mL (≈ 9.34 µM)

Cc1ccc(B(CCc2ccccc2)OC(=O)c2ncccc2O)cc1Cl
MIC (Bacillus subtilis): 1 µg/mL (≈ 2.63 µM)
MIC (Haemophilus influenzae): > 64 µg/mL
MIC (Cutibacterium acnes): 1 µg/mL (≈ 2.63 µM)
MIC (Staphylococcus aureus): 0.5 µg/mL (≈ 1.32 µM)
MIC [1]: 1 µg/mL (≈ 2.63 µM)

Cc1cc(Cl)ccc1B(OC(=O)c1ncccc1O)c1ccc(Cl)cc1C
MIC (Bacillus subtilis): 0.5 µg/mL (≈ 1.25 µM)
MIC (Haemophilus influenzae): 16 µg/mL (≈ 40 µM)
inhibition at 10 µM (PBMC [2]): 101%
MIC (Cutibacterium acnes): 0.3 µg/mL (≈ 0.75 µM)
MIC (Staphylococcus aureus): 4 µg/mL (≈ 10 µM)
MIC [1]: 2 µg/mL (≈ 5 µM)
inhibition at 10 µM (PBMC [3]): 103%
inhibition at 10 µM (PBMC [4]): 15%
inhibition at 10 µM (PBMC [5]): 57%

O=C(OB(c1ccc(Cl)cc1)c1ccc(Cl)nc1)c1ncccc1O
MIC (Haemophilus influenzae): 32 µg/mL (≈ 85.8 µM)
MIC (Staphylococcus aureus): 32 µg/mL (≈ 85.8 µM)
MIC [1]: 32 µg/mL (≈ 85.8 µM)

CC[C@H]1OC(=O)[C@H](C)[C@@H](O[C@H]2C[C@@](C)(OC)[C@@H](O)[C@H](C)O2)[C@H](C)[C@@H](O[C@@H]2O[C@H](C)C[C@H](N(C)C)[C@H]2O)[C@](C)(O)C[C@@H](C)C(=O)[C@H](C)[C@@H](O)[C@]1(C)O [ERYTHROMYCIN]
MIC (Bacillus subtilis): 0.1 µg/mL (≈ 0.136 µM)
MIC (Haemophilus influenzae): 4 µg/mL (≈ 5.45 µM)
inhibition at 10 µM (PBMC [2]): 22%
MIC (Cutibacterium acnes): 0.1 µg/mL (≈ 0.136 µM)
MIC (Staphylococcus aureus): 0.5 µg/mL (≈ 0.681 µM)
MIC [1]: 0.15 µg/mL (≈ 0.204 µM)
inhibition at 10 µM (PBMC [3]): -32%

O=C(OB(c1ccc(Cl)cc1)c1cccnc1)c1ncccc1O
MIC (Haemophilus influenzae): 16 µg/mL (≈ 47.3 µM)
MIC (Staphylococcus aureus): 64 µg/mL (≈ 189 µM)
MIC [1]: 32 µg/mL (≈ 94.5 µM)

Cc1ccccc1B(OC(=O)c1ncccc1O)c1cccc(Cl)c1
MIC (Bacillus subtilis): 4 µg/mL (≈ 11.4 µM)
MIC (Haemophilus influenzae): > 64 µg/mL
MIC (Cutibacterium acnes): 3 µg/mL (≈ 8.53 µM)
MIC (Staphylococcus aureus): 8 µg/mL (≈ 22.8 µM)
MIC [1]: 8 µg/mL (≈ 22.8 µM)

O=C(OB(c1ccc(Cl)cc1)c1ccc(Cl)cc1)c1ncccc1O
MIC (Bacillus subtilis): 1 µg/mL (≈ 2.69 µM)
MIC (Haemophilus influenzae): 16 µg/mL (≈ 43 µM)
MIC (Cutibacterium acnes): 1 µg/mL (≈ 2.69 µM)
MIC (Staphylococcus aureus): 4 µg/mL (≈ 10.8 µM)
MIC [1]: 1 µg/mL (≈ 2.69 µM)

Cc1ccc(B(OC(=O)c2ccc(C(=O)O)cn2)c2ccc(C)c(Cl)c2)cc1Cl
MIC (Bacillus subtilis): 8 µg/mL (≈ 18.7 µM)
MIC (Haemophilus influenzae): 8 µg/mL (≈ 18.7 µM)
inhibition at 10 µM (PBMC [2]): 100%
MIC (Cutibacterium acnes): 3 µg/mL (≈ 7.01 µM)
MIC (Staphylococcus aureus): 0.5 µg/mL (≈ 1.17 µM)
MIC [1]: 8 µg/mL (≈ 18.7 µM)
inhibition at 10 µM (PBMC [3]): 80%
inhibition at 10 µM (PBMC [4]): 24%
inhibition at 10 µM (PBMC [5]): 9%

CC(=O)Oc1cccnc1C(=O)OB(c1ccc(C)c(Cl)c1)c1ccc(C)c(Cl)c1
MIC (Bacillus subtilis): 0.5 µg/mL (≈ 1.13 µM)
MIC (Haemophilus influenzae): > 64 µg/mL
inhibition at 10 µM (PBMC [2]): 101%
MIC (Cutibacterium acnes): 1 µg/mL (≈ 2.26 µM)
MIC (Staphylococcus aureus): 2 µg/mL (≈ 4.52 µM)
MIC [1]: 1 µg/mL (≈ 2.26 µM)
inhibition at 10 µM (PBMC [3]): -49%

CCOc1ccc(B(OC(=O)c2ncccc2O)c2ccc(OCC)c(Cl)c2)cc1Cl
MIC (Bacillus subtilis): 2 µg/mL (≈ 4.35 µM)
MIC (Haemophilus influenzae): > 64 µg/mL
MIC (Cutibacterium acnes): 1 µg/mL (≈ 2.17 µM)
MIC (Staphylococcus aureus): 2 µg/mL (≈ 4.35 µM)
MIC [1]: 2 µg/mL (≈ 4.35 µM)

Cc1ccc(B(OC(=O)c2ncccc2O)c2ccc(C)c(Cl)c2)cc1
MIC (Bacillus subtilis): 2 µg/mL (≈ 5.47 µM)
MIC (Haemophilus influenzae): > 64 µg/mL
MIC (Cutibacterium acnes): 3 µg/mL (≈ 8.21 µM)
MIC (Staphylococcus aureus): 4 µg/mL (≈ 10.9 µM)
MIC [1]: 2 µg/mL (≈ 5.47 µM)

O=C(OB(c1cccnc1)c1cccc(Cl)c1)c1ncccc1O
MIC (Haemophilus influenzae): 32 µg/mL (≈ 94.5 µM)
MIC (Staphylococcus aureus): 16 µg/mL (≈ 47.3 µM)
MIC [1]: 32 µg/mL (≈ 94.5 µM)

Cc1ccc(B(OC(=O)c2ncccc2N)c2ccc(C)c(Cl)c2)cc1Cl
MIC (Bacillus subtilis): 2 µg/mL (≈ 5.01 µM)
MIC (Haemophilus influenzae): > 64 µg/mL
MIC (Cutibacterium acnes): 1 µg/mL (≈ 2.51 µM)
MIC (Staphylococcus aureus): > 64 µg/mL
MIC [1]: > 64 µg/mL

O=C(OB(c1ccsc1)c1cccc(Cl)c1)c1ncccc1O
MIC (Bacillus subtilis): 16 µg/mL (≈ 46.6 µM)
MIC (Haemophilus influenzae): 32 µg/mL (≈ 93.1 µM)
MIC (Cutibacterium acnes): 10 µg/mL (≈ 29.1 µM)
MIC (Staphylococcus aureus): 32 µg/mL (≈ 93.1 µM)
MIC [1]: 32 µg/mL (≈ 93.1 µM)

Source: ChEMBL document CHEMBL1146144, “Identification of a novel boron-containing antibacterial agent (AN0128) with anti-inflammatory activity, for the potential treatment of cutaneous diseases” (2006)
